From ChEMBL document CHEMBL1152956, “Synthesis and cytotoxic activity of 5,6-heteroaromatically annulated pyridine-2,4-diamines” (Bioorg Med Chem, 2009) come the findings set out here.

pIC50: −log10 of the molar value.

For orientation: pIC50 means the negative decadic logarithm of the IC50, by convention in mol/L. High values mean a small IC50, low ones a large IC50.

In test [1] the test system is RT-4. The experiment in a line: Growth inhibition of human RT4 cells at 20 uM after 96 hrs by crystal violet staining. The format is functional. As to conditions: RT-4, 96 h, read-out: GI. The method, boiled down:
(§1)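 This was a single-concentration screen. Actively dividing cells had 96 h continuous exposure to compound diluted 1000-fold from a DMSO solution into medium. Cells were fixed with glutaraldehyde and stained with crystal violet. Bound dye was redissolved in 70% ethanol and read at OD 570 nm. Growth inhibition was expressed against untreated controls.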

Test [2] has as its system A-427. Description: Growth inhibition of human A427 cells at 20 uM after 96 hrs by crystal violet staining. The format is functional. As to conditions: A-427, 96 h, read-out: GI. In outline: as §1
Test [3] has as its system 5637. Description: Cytotoxicity against human 5637 cells after 96 hrs by crystal violet staining. The format is functional, cell-based. As to conditions: Homo sapiens, 5637, 96 h. In outline:
(§2)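 Compounds were held as 20 mM DMSO stocks at -20 °C and serially diluted in DMSO to working solutions of 20, 10, 5.0, 2.50, 1.25 and […]. Five of these were diluted 1000-fold into medium, with DMSO-only controls. Dividing cells had 96 h continuous exposure, then glutaraldehyde fixation and crystal violet staining. Dye was redissolved in 70% ethanol and read at OD 570 nm. IC50 came from linear regression of log dose–response curves.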

Test [4] relates to A-427. Description: Cytotoxicity against human A427 cells after 96 hrs by crystal violet staining. In kind it is functional, cell-based. As to conditions: A-427, 96 h. In outline:
as §2

Test [5] is described as follows: Cytotoxicity against human LCLC-103H cells after 96 hrs by crystal violet staining. The format is functional, cell-based. In outline:
as §2

Test [6] deals with MCF7. The experiment in a line: Cytotoxicity against human MCF7 cells after 96 hrs by crystal violet staining. The format is functional, cell-based. As to conditions: MCF7, 96 h. In outline:
as §2

In test [7] the test system is 5637. The experiment in a line: Growth inhibition of human 5637 cells at 20 uM after 96 hrs by crystal violet staining. In kind it is functional. As to conditions: Homo sapiens, 5637, 96 h; read-out: GI. In outline:
as §1

Test [8] in a line: Growth inhibition of human LCLC-103H cells at 20 uM after 96 hrs by crystal violet staining. In kind it is functional. As to conditions: read-out: GI. The method, boiled down:
as §1

Test [9] deals with DAN-G. The experiment in a line: Growth inhibition of human DAN-G cells at 20 uM after 96 hrs by crystal violet staining. In kind it is functional. As to conditions: read-out: GI. The method, boiled down: as §1
Test [10] concerns DAN-G. The experiment in a line: Cytotoxicity against human DAN-G cells after 96 hrs by crystal violet staining. The format is functional, cell-based. The method, boiled down: as §2
Test [11] concerns MCF7. Description: Growth inhibition of human MCF7 cells at 20 uM after 96 hrs by crystal violet staining. In kind it is functional. As to conditions: MCF7, 96 h, read-out: GI. In outline: as §1
Test [12] relates to RT-4. The experiment in a line: Cytotoxicity against human RT4 cells after 96 hrs by crystal violet staining. As to conditions: RT-4, 96 h. In kind it is functional, cell-based. In outline:
as §2

Regarding `CN(C)c1cc(N)c2c(n1)[nH]c1ccccc12`, the inhibition of growth at 20 µM (in the test with RT-4 [1]; with A-427 [2]; in the test with 5637 [7]; in test [8]; in the test on DAN-G [9]; in the test with MCF7 [11]) was below 50% throughout. Moreover, the pIC50 (in the test on 5637 [3]; in the test on A-427 [4]; in [5]; in the test on MCF7 [6]; in the test with DAN-G [10]; in the test with RT-4 [12]) was below 4.70 throughout.
For the compound `CN(C)c1cc(N)c2c3ccccc3n(C)c2n1`, the inhibition of growth at 20 µM (with RT-4 [1]; with A-427 [2]; with 5637 [7]; in test [8]; with DAN-G [9]; with MCF7 [11]) was below 50% each time. Also, the pIC50 (in the test on 5637 [3]; in the test on A-427 [4]; in test [5]; with MCF7 [6]; in the test on DAN-G [10]; in the test on RT-4 [12]) was below 4.70 throughout.
On to `COc1ccc(Cn2c3nc(N(C)C)cc(N)c3c3ccc4ccccc4c32)cc1`, for which the inhibition of growth at 20 µM (in the test with RT-4 [1]; with A-427 [2]; with 5637 [7]; in test [8]; with DAN-G [9]; with MCF7 [11]) was below 50% each time. Further, the pIC50 (with 5637 [3]; in the test with A-427 [4]; in [5]; in the test on MCF7 [6]; in the test with DAN-G [10]; in the test with RT-4 [12]) was below 4.70 in each case.
On to `CN(C)c1cc(N)c2c3c(sc2n1)CCCC3`, for which the inhibition of growth at 20 µM (with RT-4 [1]; with A-427 [2]; in the test on 5637 [7]; in test [8]; with DAN-G [9]; with MCF7 [11]) was below 50% throughout. Besides, the pIC50 (in the test on 5637 [3]; with A-427 [4]; in test [5]; in the test on MCF7 [6]; in the test with DAN-G [10]; with RT-4 [12]) was below 4.70 each time.
Regarding `CCOC(OCC)n1c2ccccc2c2c(N)cc(N(C)C)nc21`, the inhibition of growth at 20 µM (in the test with RT-4 [1]; in the test with A-427 [2]; with 5637 [7]; in test [8]; with DAN-G [9]; in the test with MCF7 [11]) was below 50% in each case. Moreover, the pIC50 (in the test on 5637 [3]; in the test with A-427 [4]; in [5]; in the test on MCF7 [6]; in the test with DAN-G [10]; with RT-4 [12]) was below 4.70 throughout.
For `Cc1oc2nc(N3CCCC3)cc(N)c2c1C`, the inhibition of growth at 20 µM (in the test on RT-4 [1]; in the test on A-427 [2]; in the test on 5637 [7]; in test [8]; in the test on DAN-G [9]; with MCF7 [11]) was below 50% each time. Also, the pIC50 (in the test with 5637 [3]; in the test on A-427 [4]; in test [5]; with MCF7 [6]; in the test with DAN-G [10]; with RT-4 [12]) was below 4.70 in each case.
